IDE inh – inhibits human insulin-degrading enzyme in HEK cells; FAbetaB cleavage, fluorescence polarization; inhibition, % at 5.59 µM; P14735; 0.41% of 320,000 active;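 active means percent inhibition above the average of all tested compounds plus 3 SD, set per screening campaign, cut at about 16% in these data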;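 further: IDE supplied by intact live HEK cells; FP after avidin binding of uncleaved biotin substrate so inhibition keeps polarization high; 0% = DMSO wells and 100% = 60 µM reference IDE inhibitor Ii1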
IDE act – activators of human insulin-degrading enzyme in cells. HEK cells, FAbeta-B cleavage, fluorescence polarization; 0% vehicle, 100% cell-free pure enzyme wells. activation, % at 5.96 µM. 0.073% of 340,000 active. AID 493087;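 active means activation above the mean of all tested compounds plus 3 SD, set per screening campaign, cut at about 17% in these data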
TRPML3 ag – activates the human TRPML3 channel; Q8TDD5; HEK293 TRPML3-YFP, Fluo-8 calcium fluorescence; 100% = the carbachol control signal; activation, % at 3 µM; 0.29% of 220,000 active; AID 1448;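 active means activation above its plate's cutoff, the mean activation of the plate's test wells plus 3 SD, cut at about 12% in these data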;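 further: 0% = DMSO only wells and 100% = carbachol wells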
Target sequence (Q8TDD5 whole entry, looked up): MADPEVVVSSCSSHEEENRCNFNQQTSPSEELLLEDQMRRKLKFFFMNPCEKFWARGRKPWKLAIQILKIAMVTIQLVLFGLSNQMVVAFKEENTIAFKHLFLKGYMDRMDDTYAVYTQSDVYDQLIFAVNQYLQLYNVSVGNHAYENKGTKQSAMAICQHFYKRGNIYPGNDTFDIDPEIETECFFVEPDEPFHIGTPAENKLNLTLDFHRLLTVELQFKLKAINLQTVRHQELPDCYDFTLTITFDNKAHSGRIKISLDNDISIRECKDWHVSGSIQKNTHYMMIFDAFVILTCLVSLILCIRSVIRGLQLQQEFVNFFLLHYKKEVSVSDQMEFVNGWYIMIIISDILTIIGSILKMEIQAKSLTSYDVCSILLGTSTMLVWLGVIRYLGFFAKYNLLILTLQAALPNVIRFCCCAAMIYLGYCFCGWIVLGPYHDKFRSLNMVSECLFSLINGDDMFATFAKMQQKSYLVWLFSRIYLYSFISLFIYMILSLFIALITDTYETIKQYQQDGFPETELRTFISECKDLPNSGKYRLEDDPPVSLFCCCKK
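Test system: HEK293 cells stably carrying human TRPML3-YFP; Doses: single dose, 3 µM final nominal compound, 0.3% DMSO final; Schedule: dye loading 1 h 37 °C then 30 min ambient, 125 s read; Technique: Fluo-8 calcium fluorescence; Benchmarks: high control carbachol 87 µM, low control DMSO.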
TRPN1 ag – agonists of zebrafish TRPN1 channel. 0.18% of 220,000 active. HEK293 zebrafish TRPN1-YFP, Fluo-8 calcium fluorescence; 100% = response to 87 µM carbachol. activation, % at 3 µM. AID 1424;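 active means activation above its plate's cutoff, the mean activation of test wells on that plate plus 3 SD, cut at about 19% in these data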;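 further: 0% = DMSO alone and 100% = 87 µM carbachol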
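Material – zebrafish TRPN1-YFP in HEK293 cells · Doses – 3 µM single point · Schedule – dye 1 h 37 °C plus 30 min RT · Signal – Fluo-8 calcium fluorescence, excitation 470-495 nm, emission 515-575 nm · Read-out – % activation versus carbachol response · Control set – carbachol high, DMSO low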
Numbers without * were called inactive; · = not tested or not shown. Rows were chosen to be rich in hits. Some 0.63% of all compounds tested hit in one or more screens of this group.

SMILES	IDE inh	IDE act	TRPML3 ag	TRPN1 ag
CCN(CC)S(=O)(=O)c1ccc(N2CCc3cc(OC)c(OC)cc3C2)nc1	-4.7	5.4	·	·
CCOC(=O)c1cccc(P(C)(C)=O)c1	-2.7	19.1*	1.3	0.6
C#CCOCCOCCOCCNc1nc(N2CCN(C(=O)CCCCCCCCCCNC(=O)[C@H](CCCCN)n3cc(C[C@@H](C)CC)nn3)CC2)nc(N2CCN(C(=O)CCCCCCCCCCNC(=O)[C@@H]([C@H](C)O)n3cc(C)nn3)CC2)n1	-6.4	33.7*	·	·
COc1ccc(CCn2c(C3CCCCC3)nc3c(c(=O)c4ccccc4n3C)c2=O)cc1	-3.3	·	12.5*	22.3*
CCN1C(=O)/C(=C\c2ccc(F)cc2)N=C1SCC(=O)NCc1ccco1	-2.1	5.6	0.1	-1.6
O=C(Nc1ccccc1C(=O)Nc1ccc(Br)cn1)c1cccc([N+](=O)[O-])c1	3.9	-2.9	·	·
N#C/C(=C/c1ccc(N2CCCCC2)o1)C(=O)Nc1ccc2ccccc2c1	·	-131.1	21.7*	39.6*
COCO/C=C(\NC(C)=O)c1ccccc1	2.2	31.5*	·	·
CC(C)c1nc2c(c(=O)c3ccccc3n2C)c(=O)n1CCc1ccccc1	1.7	·	9.3	20.9*
O=C(N/N=C/c1cn(-c2ccccc2)nc1-c1ccc2c(c1)OCCO2)c1ccncc1	-0.6	25.9*	-0.1	1.5
Cc1ccc(S(=O)(=O)/N=C/c2cc(Br)ccc2O)cc1	4.0	23.3*	0.7	1.2
COc1ccc(C2CC(c3ccccc3)=NN2C(=O)CN2N=NC3C(=O)N(c4cccc(F)c4)C(=O)C32)cc1 (configuration not stated)	3.9	2.4	1.9	1.2
CCCCNC(=O)c1cc2c(=O)n3cccc(C)c3nc2n(Cc2ccncc2)c1=N	8.4	-18.9	0.5	-1.6
COc1ccc(N=Nc2nc3ccc(Br)cc3n2C)cc1	-8.9	27.5*	30.5*	38.9*
Cc1cc(C)n(S(=O)(=O)c2ccccc2[N+](=O)[O-])n1	1.2	2.0	·	·
O/C(=C\c1nc2ccccc2[nH]1)c1cccs1	7.5	-4.8	·	·
COc1ccc(NC(=O)C2CC3CCC2C3)c(OC)c1 (configuration not stated)	1.7	·	·	·
CCN1/C(=C/c2ccc3cc(C)ccc3[n+]2CC)Sc2cc(C)ccc21	·	-76.5	12.7*	33.0*
COC(CNC(=O)c1ccc2c3c(onc13)-c1ccccc1C2=O)OC	-1.1	-4.0	18.1*	26.9*
CCCC1=NN2C(=N)/C(=C\c3ccc(SCc4ccco4)o3)C(=O)N=C2S1	17.8*	-35.0	1.7	4.3
CCN(NC(=O)C(O)(c1ccccc1)c1ccccc1)C(=O)c1ccccc1	3.6	7.2	0.9	0.2
O=C(Nc1ccccc1)Nc1ccc2snnc2c1	-2.9	2.2	10.7	21.4*
c1ccc(Nc2ccccc2Nc2ccccn2)nc1	-24.3	-0.1	67.6*	88.0*
Cc1cc(Cl)ccc1Oc1nc(-c2ccc(F)cc2)ccc1C#N	-3.2	-1.0	-0.5	-0.4
CCCCNc1c(-c2ccc(SC(C)CC)cc2)nc2cnccn12 (configuration not stated)	-3.5	19.6*	·	·
SMILES	IDE inh	IDE act	TRPML3 ag	TRPN1 ag
CCN1CCc2c(sc(NC(=O)c3ccc(S(=O)(=O)N(CC)c4ccccc4)cc3)c2C(N)=O)C1	15.5	-15.3	·	·
O=C(Nc1cccc(F)c1)c1ccc(S(=O)(=O)N2CCCCC2)cc1	3.3	-3.0	·	·
NS(=O)(=O)c1ccc(NS(=O)(=O)c2ccc(NC(=O)c3ccc(-c4ccccc4)cc3)cc2)cc1	35.9*	-23.4	2.0	4.0
CC(C)CCN1C(=O)c2cccc3c(N)ccc(c23)C1=O	-21.7	53.6*	·	·
O=c1/c(=C/c2ccccn2)sc2nc3ccccc3n12	-1.0	3.0	0.6	0.4
NS(=O)(=O)c1ccc(NC(=O)Nc2ccc(C(F)(F)F)cc2)cc1	9.9	·	6.1	1.8
O=C(CNC(=O)c1ccc(S(=O)(=O)N2CCCC2)cc1)N/N=C/c1ccc(Cl)cc1	7.0	-3.8	1.5	-2.5
NC1=NC[C@H](CC2CCCCC2)N1CCc1cc(C(F)(F)F)cc(C(F)(F)F)c1	3.5	25.6*	·	·
Nc1cccc(N2C(=O)c3cccc4c(N)ccc(c34)C2=O)c1	5.1	0.1	·	·
O=c1c(/C=N/Nc2ccccc2)c(Sc2nnnn2-c2ccccc2)nc2ccccn12	·	-8.1	0.6	-0.1
CCCCCCSc1cc(-c2nc3cnccn3c2NCCCC)ccc1OC	-0.7	19.8*	·	·
O=C1N=c2ccc(Br)cc2=C1c1sc(=S)n(NS(=O)(=O)c2ccccc2)c1O	4.0	1.1	-0.4	-0.6
COc1cccc(C2=CC(c3ccccc3)n3nnnc3N2)c1 (configuration not stated)	-0.8	-0.8	-1.5	-1.1
COc1ccc(OC)c(NC(=O)CSc2nnc(NC(=O)c3ccco3)s2)c1	-5.4	2.3	·	·
CCOc1ccc(S(=O)(=O)N2CCCCC2)c2ccccc12	3.4	3.0	61.6*	-0.7
Cc1ccc(C)c(NC(=O)c2ccccc2NS(=O)(=O)c2cc([N+](=O)[O-])ccc2C)c1	-1.5	6.5	17.9*	26.6*
COc1cc(Cl)c(C)cc1NC(=O)CSc1ccc(NC(C)=O)cc1	17.8*	-8.6	-0.1	-0.1
Nc1ccc2c3c(cccc13)C(=O)N(c1ccccc1)C2=O	·	-13.5	111.2*	125.4*
O=C(Nc1ccccc1)Nc1ccc(F)c([N+](=O)[O-])c1	2.6	-2.3	9.7	19.7*
CCOc1ccc(/C=C/C(=O)N(C)CC(=O)Nc2cccc(F)c2)cc1OCC	-2.5	2.0	·	·
Cc1ccc(NC(=O)C2Cc3ccccc3CN2C(=O)c2ccccc2)cc1Cl (configuration not stated)	-3.3	4.0	-0.7	0.8
CCN1CCN(CCNC(=O)c2cn(Cc3ccccc3F)nn2)CC1	1.6	-5.6	-0.5	27.6*
CCOC(=O)/C(C#N)=C/C=C1/C=CC=CN1C	0.1	2.6	0.7	0.3
OC1(c2cccc(C(F)(F)F)c2)CCN(c2ncnc3c2[nH]c2ccc(F)cc23)CC1	·	-18.4	0.6	1.9
CC(C)(C)c1ccc(S(=O)(=O)NCC(=O)N2CCN(Cc3ccccc3)CC2)cc1	7.8	0.1	·	·
COc1ccc(/C=C2/SC(=S)N(CCCC(=O)Nc3ccccc3C(=O)O)C2=O)cc1	-31.9	21.6*	·	·
O=C(CN1C(=O)NC(Cc2c[nH]c3ccccc23)C1=O)NCC(F)(F)F (configuration not stated)	5.2	4.1	·	·
CCN(CC)c1ccc2cc(C(N)=O)c(=N)oc2c1	14.9	·	0.8	0.5

Source: PubChem BioAssay
